Redox H2O2 prof – compounds producing H2O2 with reducing agent – biochemical, NIH compound library profiling, artefact control for MLSCN library redox annotation, primary screen; DTT-dependent redox cycling H2O2, phenol red/HRP absorbance; 100% = 100 µM peroxide control, 0% = buffer; activation, % at 10 µM; actives 0.03% (n = 200,000); AID 878;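 active = activation of at least 50% relative to the plate's high and low controls in the primary single-dose screen; inactive = activation below 50%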;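 also: compound incubated with DTT at 0.8 mM final as the reducing agent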
PfGluPho inh – PfG6PD (Plasmodium falciparum) enzyme inhibition | actives 0.78% (n = 350,000) | PfGluPho enzyme, NADPH resazurin-diaphorase fluorescence | inhibition, % at 20 µM;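 active = inhibition reaching at least a set limit at 20 µM in the primary screen, cut at about 59% in these data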;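 also: 0% = DMSO wells with substrate and 100% = DMSO wells lacking glucose-6-phosphate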
Diaph act CS – diaphorase activation or chemical reduction counter-screen. Diaphorase/resazurin coupled assay, resorufin fluorescence, 16 min; active compounds read high; 1 = vehicle wells, 0 = NADH-free wells. activation factor at 20 µM. actives 0.005% (n = 190,000). AID 1229;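 active = diaphorase activity raised at least twofold by the compound at 20 µM; inactive = activation factor below 2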
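Measured by – red resorufin fluorescence at 544/590 nm excitation/emission · Test system – Clostridium kluyveri diaphorase, purified enzyme · Incubation – reaction time 16 min, room temperature · Buffer or medium – 50 mM HEPES pH 7.4 with 4.542 mM MgCl2, 0.005% Tween 20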
G6PDH counter – inhibits Leuconostoc G6PDH, flagging false hits in G6PDH-based assays | actives 0.12% (n = 200,000) | inhibition, % at 5 µM | Purified L. mesenteroides G6PDH, diaphorase/resazurin coupled fluorescence, 45 min
Diaph inh CS – inhibits diaphorase or chemically oxidizes, flagging diaphorase assay artifacts. diaphorase resazurin-to-resorufin fluorescence, NADH, 16 min; bacterial (C. kluyveri) enzyme, not human. AID 1217. inhibition, % at 20 µM. actives 0.69% (n = 190,000);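 active = primary screen inhibition at 20 µM above a set limit, cut at about 50% in these data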;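 also: plate controls were DMSO with full reaction for no effect and wells lacking NADH for full effect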
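Assay system: diaphorase enzyme from Clostridium kluyveri; Input: enzyme working solution with 0.14 U/mL diaphorase; Timing: 16 min at room temperature; Technique: resorufin fluorescence, excitation 544 nm, emission 590 nm; Benchmarks: positive control minus NADH, DMSO neutral control.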
L major viab – Leishmania major promastigote growth inhibition | Leishmania major promastigotes, resazurin fluorescence viability | inhibition, % at 10 µM | actives 9% (n = 200,000);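 also: promastigotes grown with compound for 44 hours at 28 °C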
An asterisk follows results filed as active; x = no result shown. The full list was thinned out, with hits kept by preference. Rule as the data show it, unless noted: active = inhibition above about 50%; inactive = the rest.

SMILES	Redox H2O2 prof	PfGluPho inh	Diaph act CS	G6PDH counter	Diaph inh CS	L major viab
CC(C)(C)c1cc(Cl)ccc1OCCOCCN1CCCC1	x	29.8	x	x	x	x
COc1ccc(Cl)cc1C(=O)NNC(=O)CSc1nncn1C	x	-12.8	x	x	x	x
Cc1ccc(NC(=S)N(CCCN2CCCC2)Cc2cccn2Cc2ccc(Cl)cc2)cc1Cl	0.5	1.4	1.4	0.6	-42.7	100.2*
Cn1nc([N+](=O)[O-])nc1Sc1cccc2cccnc12	0.3	24.9	1	7.5	-3.5	10.8
S=C(c1ccc(Br)cc1)N1CCCC1	x	-0.7	x	x	x	x
COc1ccccc1CNS(=O)(=O)CCNC(=O)c1ccccc1	x	4.2	x	x	x	x
CCCCNC(=O)c1ccccc1NC(=O)CCC	-0.4	-24.2	0.9	10.6	6.1	-1.6
CC1(C)CC(=O)c2c(nc(SCC(=O)Nc3nsc(-c4ccccc4)n3)c(C#N)c2-c2ccccc2)C1	-1.8	-6.2	0.9	1.9	5.5	69.1*
CC(=O)c1cc2c(O)c(O)ccc2o1	0.6	21.8	0.3	54.5*	73.5*	1.6
COc1ccc(N(C(=O)/C=C/C(=O)Nc2cc(C)on2)C(C(=O)NC2CCCC2)c2ccccc2C)cc1 (centres undefined)	0.7	-2.0	1	18.4	2.7	97.3*
Cc1ccc(-c2csc3nc[nH]c(=S)c23)cc1C	0.7	10.1	0.4	4.4	58.9*	7.4
O=C1CSC2=NCN(c3ccc4c(c3)OCO4)CN12	1.8	48.9	0.8	5.4	15.6	14.2
CCN1CCN(CCCN(Cc2ccco2)C(=S)Nc2ccc(Cl)c(C)c2)CC1	-2.7	8.6	1	5.0	4.7	44.0
COC(=O)C(CC(C)C)Oc1ccc2c(C)cc(=O)oc2c1 (centres undefined)	1.4	-0.7	1	16.4	-1.0	85.5*
Cc1cccc(NC(=O)c2ccc(C3SCC(=O)N3CCc3ccccc3)cc2)c1 (centres undefined)	-0.2	6.5	0.8	-9.1	22.2	96.3*
Oc1cc(-c2ccccc2)c2ccccc2c1	0.0	101.3*	0.2	38.9	84.4*	16.8
Cc1ccc2[nH]c(CNC(=O)C3CCCCC3)cc2c1	x	4.5	x	x	x	x
CN(CCN1CCOCC1)Cc1nc(-c2cccs2)no1	-0.5	-4.2	1	5.1	-0.6	72.8*
CC(/C=C/c1ccc2c(c1)OCO2)=N/NC(=O)c1ccncc1	x	1.6	x	x	x	x
CCN(CC)CCNC(=O)CSc1c2c(nc3cc(Cl)ccc13)CCCC2	2.2	3.8	0.5	5.9	53.3*	100.6*
CCOC(=O)CNS(=O)(=O)c1cc(-c2nn(C)c(=O)c3ccccc23)ccc1C	-0.7	11.0	1	10.5	-2.9	11.6
Cc1ccc(C)c(NCCC#N)c1	0.0	-4.0	1	0.6	2.5	52.5*
N#CCc1ccccc1C(=O)OCC(=O)N(Cc1ccccc1)Cc1ccccc1	x	4.4	x	x	x	x
OC(CNC1CCCC1)COc1c(F)cc(Br)cc1F (centres undefined)	0.1	0.8	0.8	4.3	15.9	93.2*
CC(=O)Nc1ccc(OCC(O)Cn2c3ccccc3c3ccccc32)c(C)c1 (centres undefined)	-6.8	19.5	0.9	6.9	13.9	75.2*
SMILES	Redox H2O2 prof	PfGluPho inh	Diaph act CS	G6PDH counter	Diaph inh CS	L major viab
Cc1sc(NC(=O)Cc2ccc3c(c2)OCO3)nc1-c1ccc2c(c1)CCN2C(=O)c1ccc(F)cc1	0.3	-13.2	0.9	-22.9	14.6	86.5*
OCC[C@H]1C[C@@H](O)[C@H](O)[C@@]2(CCCCO2)O1	x	-4.8	x	x	x	x
O=[N+]([O-])c1ccccc1/C=C/CN1CCCCC1	-3.5	-7.9	0.9	2.6	6.0	74.7*
COC(=O)[C@@H]1CC[C@H](C)[C@@H](c2ccc(C)cc2)N1C(=O)c1ccc(/C=N/OC[C@@H](O)[C@H]2O[C@@H]3OC(C)(C)O[C@@H]3[C@H]2O)cc1	0.3	x	1	18.1	-3.3	33.3
CN1CCN(C(=O)CSc2nnc(COc3ccc(Cl)cc3)o2)CC1	x	-17.2	x	x	x	x
CCN(CC)CC(=O)n1c2c(c3ccccc31)CCCC2	-0.6	8.9	0.9	10.5	5.3	-4.0
COc1ccc(C2CC(c3ccccc3)=NN2c2ccc(S(N)(=O)=O)cc2)cc1 (centres undefined)	-1.2	11.0	0.6	10.0	42.3	29.8
CN1C=C/C(=C\c2cc[n+](C)c3ccccc23)c2ccccc21	-1.0	39.7	0.4	60.4*	55.0*	100.6*
Cc1ccc(S(=O)(=O)n2nc(C)cc2C)cc1	0.1	0.5	0.9	2.3	6.3	-0.8
COc1ccccc1NC(=O)Cc1nnc(SCC(=O)c2ccc(F)cc2)n1C	x	13.7	x	x	x	x
CC(C)NC(=O)c1cc(-c2ccco2)nn1-c1ccc(Cl)cc1	0.7	32.7	0.9	7.1	14.1	50.2*
Cc1nc2ccccn2c1C(=O)/C=C/c1cccc([N+](=O)[O-])c1	-2.0	6.6	0.9	13.4	11.5	98.2*
COCCNC(=S)NC1CC2CCC(C1)N2Cc1ccccc1 (centres undefined)	-0.2	0.0	0.9	13.1	8.1	14.8
CC(=O)Oc1cc2oc(=O)cc(C)c2cc1OC(C)=O	-1.0	-19.8	0.5	44.8	52.3*	-6.5
COc1ccc2[nH]c(=O)c(CN(C(=O)NC3CCCCC3)C3CCCC3)cc2c1	-0.2	-7.2	0.8	5.4	16.8	100.0*
Cc1ccc(OCCNS(=O)(=O)c2ccc(N3CCCC3=O)cc2)cc1C	2.5	-1.2	0.9	6.7	6.9	3.4
CC(C)NS(=O)(=O)c1ccc(NC(=S)NC(=O)c2ccc(-c3ccccc3)cc2)cc1	1.3	0.8	0.9	13.2	11.2	93.3*
CC(=O)Nc1ccc(OCC(O)Cn2c3ccccc3c3ccccc32)cc1 (centres undefined)	-0.5	8.9	0.9	-8.7	7.0	85.2*
CC(=O)NC(NC(=S)Nc1ccc(S(N)(=O)=O)cc1)C(Cl)(Cl)Cl (centres undefined)	x	3.4	x	x	x	x
O=C1C(Cc2ccccc2)NC(=S)N1c1ccccc1 (centres undefined)	1.9	-5.2	0.9	3.6	7.5	-6.1
Cc1cccc(C(=O)Nc2ccc(C(=O)/C=C/c3ccncc3)cc2)c1	x	23.9	x	x	x	x
COc1ccc(/C=C/C(=O)c2cc(F)ccc2OC(=O)c2ccc(OC)c(OC)c2)cc1OC	0.8	14.0	1	-1.2	3.0	92.1*
CC(NC(=O)CCC(=O)Nc1ccccc1O)c1ccccc1 (centres undefined)	x	4.5	x	x	x	x
O=C(CN1C(=O)CC(c2ccccc2)S(=O)(=O)c2ccccc21)N1CCCCC1 (centres undefined)	-0.3	-14.1	0.8	1.4	16.0	1.1
CCC(C)(C)n1nnnc1C(c1cccnc1)N1CCC(Cc2ccccc2)CC1 (centres undefined)	0.0	-9.8	x	15.7	x	90.5*

Source: PubChem BioAssay
